Laboratory results published in ChEMBL document CHEMBL1128432, “Structure-activity relationships for inhibition of type 1 and 2 human 5 alpha-reductase and human adrenal 3 beta-hydroxy-delta 5-steroid dehydrogenase/3-keto-delta 5-steroid isomerase by 6-azaandrost-4-en-3-ones: optimization of the C17 substituent” (J Med Chem, 1995).

Experiments:
[1] = Inhibition of recombinant human adrenal 3-beta-hydroxy-delta-5-steroid dehydrogenase
[2] = target: T1, 3-oxo-5-alpha-steroid 4-dehydrogenase 1 (Homo sapiens, UniProt P18405); experiment: Inhibition of recombinant steroid 5-alpha-reductase type I
T1 sequence (P18405 whole entry): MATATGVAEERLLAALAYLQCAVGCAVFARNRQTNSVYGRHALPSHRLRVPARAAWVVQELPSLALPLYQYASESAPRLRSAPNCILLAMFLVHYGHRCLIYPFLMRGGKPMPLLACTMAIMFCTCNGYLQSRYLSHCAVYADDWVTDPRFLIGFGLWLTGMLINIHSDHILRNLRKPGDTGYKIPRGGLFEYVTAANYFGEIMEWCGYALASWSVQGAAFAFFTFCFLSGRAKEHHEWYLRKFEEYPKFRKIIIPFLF

[3] = target: T2, 3-oxo-5-alpha-steroid 4-dehydrogenase 2 (Homo sapiens, UniProt P31213); experiment: Inhibitory activity measured on human steroid 5-alpha-reductase type 2
T2 sequence (P31213 whole entry): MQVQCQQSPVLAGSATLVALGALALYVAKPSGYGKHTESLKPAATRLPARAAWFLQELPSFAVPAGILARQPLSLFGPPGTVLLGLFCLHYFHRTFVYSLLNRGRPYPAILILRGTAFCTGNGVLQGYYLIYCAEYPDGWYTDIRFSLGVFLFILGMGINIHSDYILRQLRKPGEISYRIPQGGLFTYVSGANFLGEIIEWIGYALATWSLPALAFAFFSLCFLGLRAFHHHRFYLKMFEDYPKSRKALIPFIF

[4] = Inhibition of […] rat adrenal 3-beta-hydroxy-delta-5-steroid dehydrogenase
Procedure, shortened: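 Rat adrenal microsomes from homogenization and differential centrifugation. Started with 8 nM [3H]DHEA, stopped at 15 min with ethanol, and androstenedione measured by radio-HPLC. Kiapp from nonlinear regression, converted to Ki with Km 21 nM.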

[5] = target: T3, 3-oxo-5-alpha-steroid 4-dehydrogenase 2 (Rattus norvegicus, UniProt P31214); experiment: Inhibitory activity was measured on rat Steroid 5-alpha-reductase type 2
T3 sequence (P31214 whole entry): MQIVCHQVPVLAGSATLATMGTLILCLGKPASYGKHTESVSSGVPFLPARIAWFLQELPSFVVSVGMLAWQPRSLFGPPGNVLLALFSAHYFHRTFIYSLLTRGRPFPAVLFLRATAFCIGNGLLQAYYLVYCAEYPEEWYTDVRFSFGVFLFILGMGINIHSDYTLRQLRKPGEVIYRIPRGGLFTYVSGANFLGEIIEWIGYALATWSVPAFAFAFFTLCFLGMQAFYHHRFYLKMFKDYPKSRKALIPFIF
Procedure, shortened: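 Recombinant rat type 2 5α-reductase, assayed by the same procedure as the human type 2 assay, with changes specific to the rat enzymes.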

[6] = Bioavailability in dog (Beagle) at t1/2 (dose 5 mg/kg i.v.); assay type: ADME, organism-based, Canis lupus familiaris; details: in vivo, iv
Procedure, shortened: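 Male beagles dosed intravenously (5 mg/kg for these lines), 2–5 animals. Blood half-life measured in hours after iv dosing; % bioavailability reported alongside.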

[7] = Plasma half life in beagles after iv administration.; details: beagle, dog
[8] = target: T4, 3-oxo-5-alpha-steroid 4-dehydrogenase 1 (Rattus norvegicus, UniProt P24008); experiment: (§1) Inhibition of recombinant Steroid 5-alpha-reductase type I was evaluated as binding affinity of the compound
T4 sequence (P24008 whole entry): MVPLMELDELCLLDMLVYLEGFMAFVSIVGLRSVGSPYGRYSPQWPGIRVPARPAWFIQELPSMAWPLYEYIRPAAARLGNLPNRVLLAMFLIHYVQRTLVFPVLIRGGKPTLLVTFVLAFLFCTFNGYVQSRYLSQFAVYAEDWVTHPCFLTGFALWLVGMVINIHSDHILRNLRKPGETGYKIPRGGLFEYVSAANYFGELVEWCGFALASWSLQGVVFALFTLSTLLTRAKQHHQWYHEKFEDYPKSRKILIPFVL

Rattus norvegicus = experiment: % reduction in prostate weight when compared with T-treated controls was measured in castrated rat at 10 mg/kg/day po administration; assay type: functional, Prostate gland
Procedure, shortened: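 Castrated male rats, 8 per group, given 10 mg/kg/day orally alongside testosterone. The readout is ventral prostate weight reduction versus testosterone-treated controls, expressed relative to finasteride run as an internal standard in each experiment.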

[9] = target: T4, 3-oxo-5-alpha-steroid 4-dehydrogenase 1; experiment: Inhibition of recombinant Steroid 5-alpha-reductase type I was evaluated as binding affinity (in vitro)
[10] = target: T1, 3-oxo-5-alpha-steroid 4-dehydrogenase 1; experiment: as §1
[11] = 4 mg/kg, in the assay text read “dose 4 mg/kg i.v.” for “dose 5 mg/kg i.v.”

SMILES | Ki [1] | Ki [2] | IC50 [3] | further results
CC(C)(C)c1cc(NC(=O)[C@H]2CCC3C4CNC5=CC(=O)CC[C@]5(C)C4CC[C@@]32C)cc(C(C)(C)C)c1 (stereo partly specified) | 7.8 nM | 8 nM | < 0.1 nM | 
CC(C)(C)c1ccc(C(F)(F)F)cc1NC(=O)[C@H]1CCC2C3CNC4=CC(=O)CC[C@]4(C)C3CC[C@@]21C (stereo partly specified) | 1600 nM | 8.8 nM | < 0.1 nM | Ki [4]: 140 nM; Ki [5]: 0.17 nM; bioavailability [6, 11]: 67%; half-life [7]: 528 min; Ki [8]: 0.1 nM; Reduction in prostate weight (Rattus norvegicus): 100%
C[C@]12CCC(=O)C=C1NCC1C2CC[C@@]2(C)C1CC[C@@H]2C(=O)Nc1ccccc1 (stereo partly specified) | 10 nM | 240 nM |  | 
CC(C)(C)c1ccc(-c2ccc(C(F)(F)F)cc2NC(=O)[C@H]2CCC3C4CNC5=CC(=O)CC[C@]5(C)C4CC[C@@]32C)cc1 (stereo partly specified) | 19 nM | 1100 nM | 0.5 nM | 
CC(C)(C)c1ccc(C2(NC(=O)[C@H]3CCC4C5CNC6=CC(=O)CC[C@]6(C)C5CC[C@@]43C)CCCC2)cc1 (stereo partly specified) | 1500 nM | 3 nM | < 0.1 nM | 
CC(C)(C)c1ccc(Br)cc1NC(=O)[C@H]1CCC2C3CNC4=CC(=O)CC[C@]4(C)C3CC[C@@]21C (stereo partly specified) | 820 nM | 4.2 nM | < 0.1 nM | 
C[C@]12CCC(=O)C=C1NCC1C2CC[C@@]2(C)C1CC[C@@H]2C(=O)NC1(c2ccc(Cl)cc2)CCCC1 (stereo partly specified) | 1600 nM | 6.8 nM | < 0.1 nM | Ki [4]: 97 nM; Ki [5]: 0.12 nM; bioavailability ([6]; 5 mg/kg): 79%; half-life [7]: 720 min; Ki [9]: 0.07 nM; Reduction in prostate weight (Rattus norvegicus): 130%
CC(C)(C)c1cc(Br)ccc1NC(=O)[C@H]1CCC2C3CNC4=CC(=O)CC[C@]4(C)C3CC[C@@]21C (stereo partly specified) | 390 nM | 5.3 nM | < 0.1 nM | 
C[C@]12CCC(=O)C=C1NCC1C2CC[C@@]2(C)C1CC[C@@H]2C(=O)Nc1cc(C(F)(F)F)ccc1C(F)(F)F (stereo partly specified) | 300 nM | 4 nM | < 0.1 nM | Ki [4]: 50 nM; Ki [5]: 1.1 nM; bioavailability [6, 11]: 100%; half-life [7]: 1860 min; Ki [8]: 0.27 nM; Reduction in prostate weight (Rattus norvegicus): 130%
CC(C)(C)c1ccc(-c2ccc(Cl)cc2)cc1NC(=O)[C@H]1CCC2C3CNC4=CC(=O)CC[C@]4(C)C3CC[C@@]21C (stereo partly specified) | 1200 nM | 3.4 nM | < 0.1 nM | 
C[C@]12C=CC(=O)NC1CCC1C2CC[C@@]2(C)C1CC[C@@H]2C(=O)NC1(c2ccc(Cl)cc2)CCCC1 (stereo partly specified) | 9000 nM |  | < 0.1 nM | IC50 [10]: 0.9 nM
CC1=C2NCC3C(CC[C@@]4(C)C3CC[C@@H]4C(=O)Nc3cc(C(F)(F)F)ccc3C(C)(C)C)[C@@]2(C)CCC1=O (stereo partly specified) | 200 nM | 0.5 nM | < 0.1 nM | 
CC1=C2NCC3C(CC[C@@]4(C)C3CC[C@@H]4C(=O)Nc3cc(C(F)(F)F)ccc3C(F)(F)F)[C@@]2(C)CCC1=O (stereo partly specified) | 19 nM | 0.2 nM | < 0.1 nM | 
C[C@]12CCC(C(=O)O)=CC1=CCC1C2CC[C@@]2(C)C1CC[C@@H]2C(=O)NC1(c2ccc(Cl)cc2)CCCC1 (stereo partly specified) | 280 nM |  | < 0.1 nM | IC50 [10]: 60 nM
CC(C)(C)c1ccc(Cl)cc1NC(=O)[C@H]1CCC2C3CNC4=CC(=O)CC[C@]4(C)C3CC[C@@]21C (stereo partly specified) | 760 nM | 7.5 nM | < 0.1 nM | 
CC(C)(C)c1ccc(-c2ccccc2)cc1NC(=O)[C@H]1CCC2C3CNC4=CC(=O)CC[C@]4(C)C3CC[C@@]21C (stereo partly specified) | 830 nM | 4.6 nM | < 0.1 nM | 
CC(C)(C)c1ccc(-c2ccc(C(C)(C)C)c(NC(=O)[C@H]3CCC4C5CNC6=CC(=O)CC[C@]6(C)C5CC[C@@]43C)c2)cc1 (stereo partly specified) | 8900 nM | 1.3 nM | < 0.1 nM | 
CC(C)(C)c1ccc(C2(NC(=O)[C@H]3CCC4C5CNC6=CC(=O)CC[C@]6(C)C5CC[C@@]43C)CCCCC2)cc1 (stereo partly specified) | 2200 nM | 1.5 nM | < 0.1 nM | 
CC(C)(C)c1ccc(C2(NC(=O)[C@H]3CCC4C5CNC6=CC(=O)CC[C@]6(C)C5CC[C@@]43C)CCCCCC2)cc1 (stereo partly specified) | 1500 nM | 3.6 nM | < 0.1 nM | 
CC(C)(C)c1ccccc1NC(=O)[C@H]1CCC2C3CNC4=CC(=O)CC[C@]4(C)C3CC[C@@]21C (stereo partly specified) | 85 nM | 27 nM | 0.2 nM | 
C[C@]12CCC(=O)C=C1NCC1C2CC[C@@]2(C)C1CC[C@@H]2C(=O)Nc1cc(C(F)(F)F)cc(C(F)(F)F)c1 (stereo partly specified) | 58 nM | 26 nM | 0.2 nM | 
CC(C)(C)c1ccc(C(C)(C)C)c(NC(=O)[C@H]2CCC3C4CNC5=CC(=O)CC[C@]5(C)C4CC[C@@]32C)c1 (stereo partly specified) | 500 nM | 5 nM | < 0.1 nM | 
C[C@]12CCC(=O)C=C1NCC1C2CC[C@@]2(C)C1CC[C@@H]2C(=O)NC1(c2ccc(Cl)cc2Cl)CC1 (stereo partly specified) | 130 nM | 6.7 nM | < 0.1 nM | 
C[C@]12CCC(=O)C=C1NCC1C2CC[C@@]2(C)C1CC[C@@H]2C(=O)NC1(c2ccc(Cl)cc2)CCCCC1 (stereo partly specified) | 1800 nM | 3.1 nM | < 0.1 nM | 
C[C@]12CC[C@H]3[C@@H](CNC4=C(Cl)C(=O)CC[C@@]43C)[C@@H]1CC[C@@H]2C(=O)Nc1c(C(F)(F)F)cccc1C(F)(F)F (stereo in doubt; 25) | 370 nM | 0.6 nM |  | 
C[C@]12CC[C@H]3[C@@H](CNC4=C(Cl)C(=O)CC[C@@]43C)[C@@H]1CC[C@@H]2C(=O)Nc1cc(C(F)(F)F)ccc1C(F)(F)F (stereo in doubt; 27) | 160 nM | 0.2 nM | < 0.1 nM | 
CC(C)(C)NC(=O)[C@H]1CC[C@H]2[C@@H]3CC=C4C=C(C(=O)O)CC[C@]4(C)[C@H]3CC[C@]12C [EPRISTERIDE] | 160 nM |  |  | IC50 [10]: 1600 nM
CC(C)(C)NC(=O)[C@H]1CC[C@H]2[C@@H]3CC[C@H]4NC(=O)C=C[C@]4(C)[C@H]3CC[C@]12C [FINASTERIDE] | 11000 nM |  |  | Ki [4]: 150 nM; IC50 [5]: 0.28 nM; half-life [7]: 252 min; Ki [9]: 6.8 nM
